The subject of assay [1] is Rattus norvegicus. The experiment in a line: Hypertensive activity (increase in arterial pressure to 60 mmHg)) after i.v. administration to pithed rats.
The target in assay [2] is T1, Adrenergic receptor alpha-1 (Rattus norvegicus, UniProt P15823+P23944+P43140).
T1 sequence (P15823 whole entry): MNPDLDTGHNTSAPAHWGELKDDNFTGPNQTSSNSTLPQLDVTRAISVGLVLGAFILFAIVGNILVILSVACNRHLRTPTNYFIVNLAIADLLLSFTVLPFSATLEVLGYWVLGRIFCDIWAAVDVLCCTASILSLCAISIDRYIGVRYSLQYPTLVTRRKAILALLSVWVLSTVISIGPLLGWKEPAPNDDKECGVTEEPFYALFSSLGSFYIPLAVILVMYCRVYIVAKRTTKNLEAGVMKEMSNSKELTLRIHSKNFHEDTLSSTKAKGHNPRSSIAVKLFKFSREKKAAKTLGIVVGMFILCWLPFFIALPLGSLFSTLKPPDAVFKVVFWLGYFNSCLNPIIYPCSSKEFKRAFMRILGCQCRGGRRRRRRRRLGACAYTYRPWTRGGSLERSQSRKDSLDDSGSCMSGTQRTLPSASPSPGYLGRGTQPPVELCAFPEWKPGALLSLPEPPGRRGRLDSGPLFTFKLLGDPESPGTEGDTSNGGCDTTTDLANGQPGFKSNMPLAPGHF
T1 sequence (P23944 whole entry): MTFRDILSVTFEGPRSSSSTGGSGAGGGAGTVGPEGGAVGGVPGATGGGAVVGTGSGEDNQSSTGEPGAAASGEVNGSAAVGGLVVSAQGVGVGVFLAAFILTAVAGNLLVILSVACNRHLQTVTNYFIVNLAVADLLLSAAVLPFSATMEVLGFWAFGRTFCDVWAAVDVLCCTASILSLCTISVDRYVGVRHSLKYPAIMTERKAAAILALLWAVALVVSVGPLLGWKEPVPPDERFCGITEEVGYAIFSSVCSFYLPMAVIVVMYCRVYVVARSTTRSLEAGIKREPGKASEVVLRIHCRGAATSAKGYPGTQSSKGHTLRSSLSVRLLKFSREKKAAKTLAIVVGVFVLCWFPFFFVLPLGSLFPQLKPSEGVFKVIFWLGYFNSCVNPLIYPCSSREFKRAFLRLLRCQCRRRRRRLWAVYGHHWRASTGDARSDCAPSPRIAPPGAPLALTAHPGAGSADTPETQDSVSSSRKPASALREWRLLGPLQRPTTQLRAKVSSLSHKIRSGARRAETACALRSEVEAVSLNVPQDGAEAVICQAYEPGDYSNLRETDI
T1 sequence (P43140 whole entry): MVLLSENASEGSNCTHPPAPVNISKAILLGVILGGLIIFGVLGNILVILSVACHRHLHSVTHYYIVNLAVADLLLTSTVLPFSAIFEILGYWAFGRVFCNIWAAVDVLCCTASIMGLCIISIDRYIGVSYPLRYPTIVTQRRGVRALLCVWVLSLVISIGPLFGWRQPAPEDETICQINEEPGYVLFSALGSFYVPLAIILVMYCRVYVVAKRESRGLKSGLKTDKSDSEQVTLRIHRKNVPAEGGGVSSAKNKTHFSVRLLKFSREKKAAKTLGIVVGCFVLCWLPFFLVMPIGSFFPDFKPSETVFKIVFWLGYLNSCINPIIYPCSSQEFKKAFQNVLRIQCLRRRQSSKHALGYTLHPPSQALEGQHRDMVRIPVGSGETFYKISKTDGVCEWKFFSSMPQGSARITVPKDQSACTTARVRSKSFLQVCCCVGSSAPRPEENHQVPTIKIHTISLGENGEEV
In words: Binding affinity against alpha-1 adrenergic receptor is the ability to inhibit the specific [3H]prazosin binding (0.2 nM) to rat isolated brain membranes by 50% was reported; 6.5*10e-5. Further details: species or system Membrane.

For assay [3], the target named is T2, Adrenergic receptor alpha-2 (Rattus norvegicus, UniProt P22086+P19328+P22909).
T2 sequence (P22086 whole entry): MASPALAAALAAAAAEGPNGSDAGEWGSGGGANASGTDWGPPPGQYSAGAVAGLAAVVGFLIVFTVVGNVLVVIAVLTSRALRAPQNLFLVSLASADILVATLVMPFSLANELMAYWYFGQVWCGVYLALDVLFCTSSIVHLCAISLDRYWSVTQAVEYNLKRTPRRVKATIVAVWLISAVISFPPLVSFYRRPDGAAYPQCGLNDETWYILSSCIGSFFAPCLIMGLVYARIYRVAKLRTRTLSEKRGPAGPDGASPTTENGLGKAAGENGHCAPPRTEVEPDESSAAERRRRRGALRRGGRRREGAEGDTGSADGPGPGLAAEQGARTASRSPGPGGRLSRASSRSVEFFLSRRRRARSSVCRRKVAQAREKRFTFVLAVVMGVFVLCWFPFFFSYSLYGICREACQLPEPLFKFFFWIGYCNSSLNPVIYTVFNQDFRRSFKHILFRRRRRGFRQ
T2 sequence (P19328 whole entry): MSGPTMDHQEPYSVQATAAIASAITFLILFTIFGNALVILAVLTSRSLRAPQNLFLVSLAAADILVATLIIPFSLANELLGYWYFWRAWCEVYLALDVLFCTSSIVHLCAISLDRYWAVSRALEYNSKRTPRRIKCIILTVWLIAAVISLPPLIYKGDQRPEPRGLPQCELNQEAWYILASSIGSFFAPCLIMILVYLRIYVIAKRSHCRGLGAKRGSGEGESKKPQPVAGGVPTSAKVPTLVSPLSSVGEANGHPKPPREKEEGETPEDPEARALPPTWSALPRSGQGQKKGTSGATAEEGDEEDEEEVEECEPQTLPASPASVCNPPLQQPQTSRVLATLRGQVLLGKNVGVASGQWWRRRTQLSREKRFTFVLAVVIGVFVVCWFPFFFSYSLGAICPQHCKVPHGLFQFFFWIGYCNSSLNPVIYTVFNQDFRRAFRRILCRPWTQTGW
T2 sequence (P22909 whole entry): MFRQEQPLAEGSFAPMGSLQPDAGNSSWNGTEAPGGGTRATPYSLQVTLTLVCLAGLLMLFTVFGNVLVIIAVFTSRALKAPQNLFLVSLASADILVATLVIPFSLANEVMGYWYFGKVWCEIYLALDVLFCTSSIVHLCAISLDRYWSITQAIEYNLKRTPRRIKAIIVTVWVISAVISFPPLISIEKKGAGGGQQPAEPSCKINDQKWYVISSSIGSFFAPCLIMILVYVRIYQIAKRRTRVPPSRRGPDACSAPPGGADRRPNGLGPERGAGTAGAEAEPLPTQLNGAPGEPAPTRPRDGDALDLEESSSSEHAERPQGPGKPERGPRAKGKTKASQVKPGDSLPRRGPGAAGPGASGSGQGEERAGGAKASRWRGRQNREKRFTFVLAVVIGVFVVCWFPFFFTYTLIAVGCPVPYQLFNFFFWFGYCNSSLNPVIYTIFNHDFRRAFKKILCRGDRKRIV
In words: Binding affinity against Alpha-2 adrenergic receptor is the ability to inhibit the specific [3H]-clonidine binding (0.4 nM) to rat isolated brain membranes by 50% was reported; 1*10e-6. Type of assay: tissue-based, Membrane. The method, boiled down:
(§1)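 Whole rat brain (minus cerebellum) from male Wistar rats (200–250 g), homogenized in ice-cold 50 mM Tris-HCl pH 7.7 and washed twice at 50000g. […] Bound ligand was collected by rapid filtration and counted. IC50 was derived by log-probit analysis.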

Assay [4] has as its target T2, Adrenergic receptor alpha-2. The experiment in a line: Binding affinity against Alpha-2 adrenergic receptor is the ability to inhibit the specific [3H]clonidine binding (0.4 nM) to rat isolated brain membranes by 50% was reported; 2.5*10e-9. In kind it is tissue-based, Membrane.
The subject of assay [5] is Rattus norvegicus. The experiment in a line: Hypotensive activity (25% decrease in arterial pressure) after i.v. administration to anesthetized normotensive rats.
Assay [6] addresses T1, Adrenergic receptor alpha-1. In words: Binding affinity against alpha-1 adrenergic receptor is the ability to inhibit the specific [3H]prazosin binding (0.2 nM) to rat isolated brain membranes by 50% was reported; 6.6*10e-7. Type of assay: tissue-based, Membrane. Put shortly: (§2)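 Brain membranes were prepared from male Wistar rats (200–250 g, cerebellum removed) in ice-cold 50 mmol/L Tris-HCl, pH 7.7, with two 50000g spins, and used at 1 mg/mL protein (Lowry). […] Bound label was collected by vacuum filtration and counted. IC50 came from log probit analysis.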

Assay [7] concerns the target T2, Adrenergic receptor alpha-2. The experiment in a line: Antagonist activity against B-HT 933-induced alpha-2-adrenoceptor-mediated vasoconstriction in pithed normotensive rats. Type of assay: functional.
The target is the same in assay [8]. The experiment in a line: Inhibition of specific [3H]clonidine binding (0.4 nM) to rat brain membranes alpha2 adrenoceptor. Type of assay: cell membranes, Membrane.
Assay [9] has as its target T1, Adrenergic receptor alpha-1. In words: Binding affinity against alpha-1 adrenergic receptor is the ability to inhibit the specific [3H]prazosin binding (0.2 nM) to rat isolated brain membranes by 50% was reported; 1.6*10e-6. Type of assay: tissue-based, Membrane. The method, boiled down:
as §2

Assay [10] concerns the target T2, Adrenergic receptor alpha-2. The experiment in a line: Binding affinity against Alpha-2 adrenergic receptor is the ability to inhibit the specific [3H]clonidine binding (0.4 nM) to rat isolated brain membranes by 50% was reported; 3.0*10e-8. Type of assay: tissue-based, Membrane.
The target of assay [11] is Adrenergic receptor alpha-2 (Homo sapiens) (UniProt P08913+P18825+P18089). Particulars: Oryctolagus cuniculus.
The target of assay [12] is T2, Adrenergic receptor alpha-2. In words: Inhibition of specific [3H]-clonidine binding (0.4 nM) to rat brain membranes alpha-2 adrenoceptor; 2.8*10e-7. Type of assay: cell membranes, Membrane.
The target is the same in assay [13]. In words: Binding affinity against Alpha-2 adrenergic receptor is the ability to inhibit the specific [3H]clonidine binding (0.4 nM) to rat isolated brain membranes by 50% was reported; 1.4*10e-7. Type of assay: tissue-based, Membrane. The method, boiled down: as §1
The target of assay [14] is T1, Adrenergic receptor alpha-1. The experiment in a line: Binding affinity against alpha-1 adrenergic receptor is the ability to inhibit the specific [3H]prazosin binding (0.2 nM) to rat isolated brain membranes by 50% was reported; 6.1*10e-5. Type of assay: tissue-based, Membrane.
Assay [15] has the same target. In words: Binding affinity against alpha-1 adrenergic receptor is the ability to inhibit the specific [3H]prazosin binding (0.2 nM) to rat isolated brain membranes by 50% was reported; 5.8*10e-7. In kind it is tissue-based, Membrane. The method, boiled down: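 Whole rat brain (minus cerebellum) from male Wistar rats (200–250 g), homogenized in ice-cold 50 mM Tris-HCl pH 7.7 and washed twice at 50000g. […] Bound ligand was collected by filtration and counted. IC50 was derived by log-probit analysis.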

For the compound `Cn1cc2c(NC3=NCCN3)cccc2n1` [INDANIDINE], the pC60 in the assay with Rattus norvegicus [1] is listed as -0.24 uM kg-1. Besides, the values for the half-maximal inhibitory concentration (IC50) in assay [2] and in [3] were 65 µM and 1 µM, respectively.
As for `CC(Oc1c(Cl)cccc1Cl)C1=NCCN1` (stereo not drawn) [LOFEXIDINE], in the assay on Rattus norvegicus [1], the pC60 turned out to be 1.99 uM kg-1. Further, the IC50 – broadly, the concentration that gives 50% inhibition – turned out to be 0.0025 µM in [4] and 0.66 µM in assay [6]. Moreover, in the assay on Rattus norvegicus [5], the pC25 was 2.09 uM kg-1.
Turning to `c1ccc2c(c1)OCC(CN1CCCCC1)O2` (stereo not drawn) [PIPEROXAN], the pA2 (in general, a measure of antagonist potency on a negative log scale) in assay [7] amounted to 6.23. Also, the half-inhibitory concentration (IC50) in assay [8] worked out at 0.14 µM.
`c1ccc2c(c1)CCCC2C1=NCCN1` (stereo not drawn) [TETRAHYDROZOLINE] displayed a pC60 with Rattus norvegicus [1] of 0.9 uM kg-1. In addition, the half-maximal inhibitory concentration (IC50) in assay [9] came out at 1.6 µM; in assay [10], 0.03 µM. In the assay on Rattus norvegicus [5], this compound had a pC25 of -0.16 uM kg-1.
In the case of `c1ccc(CC2=NCCN2)cc1` [TOLAZOLINE], in assay [7], the pA2 is 5.82. This compound also had a pC30 in assay [11] of 6.15. This compound also showed a half-maximal inhibitory concentration (IC50) in assay [12] of 0.28 µM.
Turning to `Cc1cccc(C)c1NC1=NCCCS1` [XYLAZINE], the pC60 in the assay with Rattus norvegicus [1] is given as -0.02 uM kg-1. Also, the results for the IC50 in assay [13] and in assay [14] were 0.14 µM and 61 µM, respectively. Moreover, the pC25 in the assay on Rattus norvegicus [5] worked out at 0.62 uM kg-1.
In turn, `Cc1cc(C(C)(C)C)cc(C)c1CC1=NCCN1` [XYLOMETAZOLINE] yielded a pC60 in the assay on Rattus norvegicus [1] of 1.12 uM kg-1. Also, in the assay with Rattus norvegicus [5], the pC25 was 0.26 uM kg-1. Moreover, in assay [15], the IC50 was 0.58 µM.

The values above are taken from ChEMBL document CHEMBL1122788, “Quantitative relationships between alpha-adrenergic activity and binding affinity of alpha-adrenoceptor agonists and antagonists” (J Med Chem, 1984).
